# Measurements from the array DNA melting data of Ke et al. (doi:10.1101/2024.01.08.574731).
# How the values were obtained:
# [1] = folding enthalpy; higher = less favourable; fluorescence melt of hairpins on a sequencing array, two-state fit; settings: sodium 0.088 M
# How it was run: (§1)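 Two-state fits, bootstrapped, provided melting temperature and folding enthalpy from Cy3 fluorescence normalised to pre-quench Cy3 and to control constructs. Library hairpins with annealed Cy3 and quencher oligos were imaged on a sequenced MiSeq flow cell in 50 mM Na-HEPES pH 8.0, 25 mM NaCl, at 2.5 °C intervals up to 60 °C. Four replicates were combined with inverse-variance weighting. A 9.35 °C upward shift was applied to fitted temperatures to match UV melts.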
# [2] = melting temperature; fluorescence melt of hairpins on a sequencing array, two-state fit, raised by 9.35 °C to match UV melts; settings: sodium 0.088 M
# How it was run: as §1
Sequence,folding enthalpy [1],Tm [2]
GGTCACGGAAACGTAACC (((.(((....))).))),-31.5 kcal/mol,42.1 °C
GGTCAGAAATGACC (((((....))))),-28.2 kcal/mol,53.6 °C
GGTCAGCGAAAGCTCACC (((.(((....))).))),-18.9 kcal/mol,41.7 °C
GGTCAGGCGAAAGCCACC (((..(((....)))))),-11.2 kcal/mol,35.6 °C
GGTCAGGGAAACCTGATC (.(((((....))))).),-27.2 kcal/mol,48.5 °C
GGTCAGGGAAACTTGACC (((((.(....).))))),-37.9 kcal/mol,49.5 °C
GGTCATGGAAACATAACC (((.(((....))).))),-18.5 kcal/mol,31.6 °C
GGTCATGGAAACATGATC (.(((((....))))).),-31.5 kcal/mol,47 °C
GGTCCAGCGAAAGCTACC (((..(((....)))))),-10.7 kcal/mol,30.1 °C
GGTCCAGGAAACCAGACC ((((..(....)..)))),-23.1 kcal/mol,34.5 °C
GGTCCAGGAAACTGGATC (.(((((....))))).),-32.1 kcal/mol,49.7 °C
GGTCCAGGAAACTGGGTC (..((((....))))..),-15.3 kcal/mol,39.5 °C
GGTCCCACGAAAGTGACC (((..(((....)))))),-15.8 kcal/mol,36.8 °C
GGTCCCCGAAAGGGACC (((.(((....)))))),-30.6 kcal/mol,68.4 °C
GGTCCCGAAAGGGACACC ((((((....)))..))),-8.21 kcal/mol,54.5 °C
GGTCCCGAAAGGGCGACC ((((((....)))..))),-14.3 kcal/mol,46 °C
GGTCCCGAAAGGGGGACC ((((((....)))..))),-25.4 kcal/mol,59.2 °C
GGTCCCGAAAGGGTAACC ((((((....)))..))),-18 kcal/mol,42.2 °C
GGTCCCGAAAGGGTGACC ((((((....)))..))),-19.6 kcal/mol,48 °C
GGTCCCGCGAAAGCGACC (((..(((....)))))),-11.3 kcal/mol,37.7 °C
GGTCCCGGAAACGAGACC ((((.((....)).)))),-32 kcal/mol,49.6 °C
GGTCCCGGAAACGGAACC (((.(((....))).))),-36 kcal/mol,48 °C
GGTCCGGCGAAAGCCACC (((..(((....)))))),-8.92 kcal/mol,27.1 °C

Sequence,folding enthalpy [1],Tm [2]
GGTCCGGGAAACCGGATC (.(((((....))))).),-24 kcal/mol,58.9 °C
GGTCCTCGAAAGAGCACC (((.(((....))).))),-27.1 kcal/mol,38.5 °C
GGTCCTCGAAAGAGTACC (((.(((....))).))),-31.1 kcal/mol,43.4 °C
GGTCCTGAAAAGGACC ((((((....)))))),-30.9 kcal/mol,68.2 °C
GGTCCTGGAAACAGGGCC ((.((((....)))).)),-46.3 kcal/mol,60.8 °C
GGTCCTGGAAACGGGACC (((((.(....).))))),-57.4 kcal/mol,57.3 °C
GGTCGACGAAAGTCACC (((.(((....)))))),-16.2 kcal/mol,50.9 °C
GGTCGACGAAAGTCCACC (((.(((....))).))),-25.6 kcal/mol,43.9 °C
GGTCGAGGAAACTCAACC (((.(((....))).))),-29.5 kcal/mol,37 °C
GGTCGCCGAAAGGCAACC (((.(((....))).))),-24.6 kcal/mol,56.1 °C
GGTCGCGAAAGCGAAACC ((((((....)))..))),-11.9 kcal/mol,50 °C
GGTCGCGAAAGCGAACC ((((((....))).))),-15.2 kcal/mol,67.3 °C
GGTCGCGAAAGCGCACC ((((((....))).))),-20.8 kcal/mol,60.3 °C
GGTCGCGGAAACGCGATC (.(((((....))))).),-17.6 kcal/mol,63.7 °C
GGTCGGCGAAAGCCAACC (((.(((....))).))),-21 kcal/mol,55.3 °C
GGTCGGCGAAAGCCCACC (((.(((....))).))),-21.7 kcal/mol,46.9 °C
GGTCGGCGAAAGCCTACC (((.(((....))).))),-25.9 kcal/mol,53.5 °C
GGTCGGGGAAACTCGACC (((((.(....).))))),-42.8 kcal/mol,58 °C
GGTCGTCGAAAGACAACC (((.(((....))).))),-26.1 kcal/mol,48.9 °C
GGTCGTCGAAAGACACC (((.(((....)))))),-22.1 kcal/mol,52.1 °C
GGTCGTGGAAACACGGTC (..((((....))))..),-15.8 kcal/mol,41.4 °C
GGTCGTGGAAACATGGCC ((.(.((....)).).)),-24 kcal/mol,45.8 °C
GGTCTACGAAAGTACACC (((.(((....))).))),-22 kcal/mol,35.8 °C

Sequence,folding enthalpy [1],Tm [2]
GGTCTACGAAAGTATACC (((.(((....))).))),-35.5 kcal/mol,42.2 °C
GGTCTCACGAAAGTGACC (((..(((....)))))),-14.5 kcal/mol,37.9 °C
GGTCTCGAAAGAGAACC ((((((....))).))),-19 kcal/mol,50 °C
GGTCTCGAAAGAGCGACC ((((((....)))..))),-18.1 kcal/mol,37.3 °C
GGTCTCGAAAGAGGACC ((((((....))).))),-28.3 kcal/mol,49.5 °C
GGTCTCGAAAGAGTACC ((((((....))).))),-24.3 kcal/mol,46.8 °C
GGTCTCGAAAGAGTTACC ((((((....)))..))),-17.3 kcal/mol,32.3 °C
GGTCTCGCGAAAGCGACC (((..(((....)))))),-9.72 kcal/mol,33.2 °C
GGTCTGACGAAAGTCACC (((..(((....)))))),-10.4 kcal/mol,27.8 °C
GGTCTGCCGAAAGGCACC (((..(((....)))))),-6.75 kcal/mol,28.8 °C
GGTCTGGGAAACCAGACC (((((((....))))))),-47.2 kcal/mol,67.7 °C
GGTCTGGGAAACCAGGCC ((.((((....)))).)),-47.6 kcal/mol,56.9 °C
GGTCTGGGAAACCAGGTC (..((((....))))..),-14.3 kcal/mol,34.9 °C
GGTCTGGGAAACCGGATC (.((.((....)).)).),-23.2 kcal/mol,40 °C
GGTCTGGGAAACTGGACC ((((..(....)..)))),-31.1 kcal/mol,45.1 °C
GGTCTTACGAAAGTAACC (((..(((....)))))),-10.7 kcal/mol,25.7 °C
GGTCTTCCGAAAGGAACC (((..(((....)))))),-10.5 kcal/mol,26.5 °C
GGTCTTGGAAACAAGATC (.(((((....))))).),-25.7 kcal/mol,44.5 °C
GGTGAAACGAAAGTTACC (((..(((....)))))),-18 kcal/mol,30.5 °C
GGTGAACCGAAAGGTACC (((..(((....)))))),-18 kcal/mol,37.8 °C
GGTGAACGAAAGTTGACC (((.(((....))).))),-30.4 kcal/mol,48.9 °C
GGTGAAGGAAACTCCACC ((((.((....)).)))),-31.3 kcal/mol,39 °C
GGTGAAGGAAACTTTGCC ((..(((....)))..)),-25.4 kcal/mol,34.6 °C

Sequence,folding enthalpy [1],Tm [2]
GGTGACGGAAACACCACC ((((..(....)..)))),-20 kcal/mol,34.5 °C
GGTGACGGAAACGTCGCC ((.((((....)))).)),-34 kcal/mol,64.6 °C
GGTGACTCGAAAGAGACC (((..(((....)))))),-16.5 kcal/mol,33 °C
GGTGAGACGAAAGTCACC (((..(((....)))))),-17.1 kcal/mol,46.8 °C
GGTGAGCGAAAGCTAACC (((.(((....))).))),-33.3 kcal/mol,55.5 °C
GGTGAGGAAACTCACC ((((((....)))))),-35 kcal/mol,61.6 °C
GGTGAGGCGAAAGCCACC (((..(((....)))))),-16.1 kcal/mol,51.7 °C
GGTGAGGGAAACCTCACC (((((((....))))))),-43.2 kcal/mol,67.5 °C
GGTGAGGGAAACCTTACC (((.(((....))).))),-33.9 kcal/mol,46.6 °C
GGTGAGGGAAACCTTGCC ((..(((....)))..)),-21.7 kcal/mol,41.8 °C
GGTGATCGAAAGATTACC (((.(((....))).))),-46.1 kcal/mol,51.1 °C
GGTGATGGAAACACCACC ((((.((....)).)))),-23.8 kcal/mol,46.6 °C
GGTGATGGAAACATCGTC (..((((....))))..),-18.1 kcal/mol,32.9 °C
GGTGCACGAAAGTGGACC (((.(((....))).))),-38.1 kcal/mol,65.7 °C
GGTGCAGCGAAAGCTACC (((..(((....)))))),-13.6 kcal/mol,39.1 °C
GGTGCAGGAAACCACACC ((((..(....)..)))),-21.4 kcal/mol,34.9 °C
GGTGCATCGAAAGATACC (((..(((....)))))),-10.2 kcal/mol,27.9 °C
GGTGCCGAAAGGCAGACC ((((((....)))..))),-12.1 kcal/mol,52.2 °C
GGTGCCGAAAGGCTCACC ((((((....)))..))),-11.6 kcal/mol,46.3 °C
GGTGCCGAAAGGCTTACC ((((((....)))..))),-13.7 kcal/mol,44.1 °C
GGTGCGCGAAAGCGACC (((.(((....)))))),-15.3 kcal/mol,56.7 °C
GGTGCGGGAAACCGCGTC (..((((....))))..),-11.5 kcal/mol,44.1 °C
